The target of experiment [1] is T1, 5-hydroxytryptamine receptor 1A (Homo sapiens) (UniProt P08908).
T1 sequence (whole entry): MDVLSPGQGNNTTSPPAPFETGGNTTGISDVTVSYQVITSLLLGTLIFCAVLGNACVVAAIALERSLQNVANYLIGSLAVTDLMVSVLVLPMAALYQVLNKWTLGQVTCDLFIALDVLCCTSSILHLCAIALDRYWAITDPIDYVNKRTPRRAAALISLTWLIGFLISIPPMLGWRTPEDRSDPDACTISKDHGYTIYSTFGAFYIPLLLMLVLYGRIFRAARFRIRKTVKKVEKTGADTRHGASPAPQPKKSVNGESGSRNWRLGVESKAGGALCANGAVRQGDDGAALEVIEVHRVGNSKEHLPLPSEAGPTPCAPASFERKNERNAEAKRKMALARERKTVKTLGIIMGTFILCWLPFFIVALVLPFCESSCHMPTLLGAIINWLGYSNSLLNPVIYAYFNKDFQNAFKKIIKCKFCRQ
The experiment is described as follows: Antagonist activity against CHO cells expressing the human 5-hydroxytryptamine 1A receptor in a forskolin stimulated adenylate cyclase (FSC) assay. Format: functional, cell-based.

Experiment [2] has as its target T2, 5-hydroxytryptamine receptor 1A (Rattus norvegicus, UniProt P19327).
T2 sequence (P19327 whole entry): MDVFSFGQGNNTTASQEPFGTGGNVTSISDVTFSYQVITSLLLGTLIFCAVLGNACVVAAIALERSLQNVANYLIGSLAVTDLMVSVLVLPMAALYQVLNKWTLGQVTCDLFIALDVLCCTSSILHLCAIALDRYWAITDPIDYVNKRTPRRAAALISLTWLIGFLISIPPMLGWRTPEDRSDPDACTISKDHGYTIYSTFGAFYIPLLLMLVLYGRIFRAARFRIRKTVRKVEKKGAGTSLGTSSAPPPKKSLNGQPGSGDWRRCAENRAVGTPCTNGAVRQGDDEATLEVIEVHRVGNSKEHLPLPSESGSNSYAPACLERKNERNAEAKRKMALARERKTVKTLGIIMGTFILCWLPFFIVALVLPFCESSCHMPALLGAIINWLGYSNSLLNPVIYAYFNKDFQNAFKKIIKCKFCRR
Kind of experiment: Binding affinity against 5-hydroxytryptamine 1A receptor on rat hippocampus using [3H]8-OH-DPAT as radioligand. Format: tissue-based.

In experiment [3] the target is T3, Adrenergic receptor alpha-1 (Rattus norvegicus, UniProt P15823+P23944+P43140).
T3 sequence (P15823 whole entry): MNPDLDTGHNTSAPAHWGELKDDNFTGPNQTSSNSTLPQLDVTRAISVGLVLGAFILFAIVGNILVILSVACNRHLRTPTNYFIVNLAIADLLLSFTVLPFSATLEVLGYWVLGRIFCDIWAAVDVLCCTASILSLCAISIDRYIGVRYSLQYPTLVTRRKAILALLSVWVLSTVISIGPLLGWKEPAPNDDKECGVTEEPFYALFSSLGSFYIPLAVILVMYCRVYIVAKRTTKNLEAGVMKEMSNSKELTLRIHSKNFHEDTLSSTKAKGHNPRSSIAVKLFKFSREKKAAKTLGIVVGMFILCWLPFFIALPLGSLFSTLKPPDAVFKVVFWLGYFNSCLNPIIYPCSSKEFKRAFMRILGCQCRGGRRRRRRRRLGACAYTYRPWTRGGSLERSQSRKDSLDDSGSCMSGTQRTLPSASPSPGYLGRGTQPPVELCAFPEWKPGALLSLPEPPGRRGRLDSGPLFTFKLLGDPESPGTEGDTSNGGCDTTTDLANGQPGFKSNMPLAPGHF
T3 sequence (P23944 whole entry): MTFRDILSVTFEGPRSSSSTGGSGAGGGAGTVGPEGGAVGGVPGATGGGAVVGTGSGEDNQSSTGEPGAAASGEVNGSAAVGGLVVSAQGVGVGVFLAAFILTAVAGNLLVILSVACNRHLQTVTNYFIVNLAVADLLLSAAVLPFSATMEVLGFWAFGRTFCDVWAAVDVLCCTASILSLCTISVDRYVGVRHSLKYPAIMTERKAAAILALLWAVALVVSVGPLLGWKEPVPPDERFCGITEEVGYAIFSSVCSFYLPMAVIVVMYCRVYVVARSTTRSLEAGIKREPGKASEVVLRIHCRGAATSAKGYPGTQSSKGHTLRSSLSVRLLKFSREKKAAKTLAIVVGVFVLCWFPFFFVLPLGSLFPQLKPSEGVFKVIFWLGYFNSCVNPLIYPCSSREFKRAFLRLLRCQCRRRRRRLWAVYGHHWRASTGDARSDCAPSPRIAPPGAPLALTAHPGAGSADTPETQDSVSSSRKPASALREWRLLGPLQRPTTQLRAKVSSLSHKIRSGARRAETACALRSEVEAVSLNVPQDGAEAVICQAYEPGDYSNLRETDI
T3 sequence (P43140 whole entry): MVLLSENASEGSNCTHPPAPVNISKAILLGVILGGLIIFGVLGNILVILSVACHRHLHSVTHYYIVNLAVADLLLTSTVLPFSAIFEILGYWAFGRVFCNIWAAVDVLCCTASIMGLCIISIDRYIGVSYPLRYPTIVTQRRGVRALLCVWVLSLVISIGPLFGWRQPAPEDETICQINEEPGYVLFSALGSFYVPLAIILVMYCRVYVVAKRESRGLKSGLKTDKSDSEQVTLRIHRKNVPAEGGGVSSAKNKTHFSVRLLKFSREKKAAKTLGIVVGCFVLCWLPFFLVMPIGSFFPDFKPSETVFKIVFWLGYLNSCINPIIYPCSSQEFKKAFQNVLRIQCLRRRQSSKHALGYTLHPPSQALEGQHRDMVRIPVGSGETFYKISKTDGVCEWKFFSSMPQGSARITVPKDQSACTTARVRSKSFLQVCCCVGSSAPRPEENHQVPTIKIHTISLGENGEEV
Kind of experiment: Binding affinity against alpha-1 adrenergic receptor on rat cortex using [3H]-prazosin as radioligand. The format is tissue-based, Brain.

For a further experiment, the target named is D(2) dopamine receptor (Rattus norvegicus, UniProt P61169). The experiment is described as follows: Binding affinity against dopamine receptor D2 on rat striatum using [3H]spiperone as radioligand. The format is tissue-based.
Experiment [4] concerns Rattus norvegicus. Kind of experiment: In vivo antagonist activity was measured as forepaw treading(FT) in a behavioral response test in reserpinized rats upon subcutaneous administration. The format is functional. In short, it runs like this:
(§1)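 Male Wistar rats given reserpine 18 h before use. Test compound or vehicle given 15 min before 8-OH-DPAT (0.25 mg/kg sc). Starting 3 min after agonist, forepaw treading and flat body posture scored every 3 min for 15 min on a ranked intensity scale. Doses expressed as free base. Mean ± SEM; Mann–Whitney U-test against vehicle control.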

Experiment [5] relates to Rattus norvegicus. The experiment is described as follows: In vivo antagonist activity was measured as flat body posture (FBP) in a behavioral response test in reserpinized rats at 1 mg/kg(sc) dose. Format: functional. In short, it runs like this:
as §1

Experiment [6] deals with Rattus norvegicus. The experiment is described as follows: In vivo antagonist activity was measured as flat body posture (FBP) in a behavioral response test in reserpinized rats at 3 mg/kg(sc) dose. The format is functional. In short, it runs like this: as §1
For experiment [7], the system named is Rattus norvegicus. Kind of experiment: In vivo antagonist activity was measured as flat body posture (FBP) in a behavioral response test in reserpinized rats upon subcutaneous administration. The format is functional. In short, it runs like this:
as §1

The test system of experiment [8] is Rattus norvegicus. The experiment is described as follows: In vivo antagonist activity was measured as forepaw treading(FT) in a behavioral response test in reserpinized rats at 1 mg/kg(sc) dose. The format is functional. Put shortly:
as §1

Experiment [9] has as its system Rattus norvegicus. The experiment is described as follows: In vivo antagonist activity was measured as forepaw treading(FT) in a behavioral response test in reserpinized rats at 3 mg/kg(sc) dose. Format: functional. In short, it runs like this: as §1
Experiment [10] has as its target Serotonin 1a (5-HT1a) receptor/Adrenergic receptor alpha-1 (Rattus norvegicus) (UniProt P15823+P23944+P43140+P19327). The experiment is described as follows: Selectivity for 5-HT1A receptor of rat hippocampus and alpha-1 adrenergic receptor of rat cortex. Format: tissue-based.
Experiment [11] is described as follows: Binding affinity (Ki) ratio of D2 receptor of rat striatum and 5-HT1A receptor of rat hippocampus. Format: tissue-based.
For experiment [12], the system named is Rattus norvegicus. The experiment is described as follows: in vivo antagonist activity was measured as forepaw treading(FT) in a behavioral response test in reserpinized rats at 3 mg/kg(sc) dose. The format is functional. In short, it runs like this: (§2)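 Male Wistar rats given reserpine 18 h beforehand. Test compound or vehicle given sc; 15 min later 8-OH-DPAT 0.25 mg/kg sc. Forepaw treading and flat body posture scored on a ranked intensity scale every 3 min for 15 min, starting 3 min after 8-OH-DPAT. Doses as free base; mean ± SEM, Mann–Whitney U-test against vehicle controls.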

The subject of experiment [13] is Rattus norvegicus. The experiment is described as follows: in vivo antagonist activity was measured as forepaw treading(FT) in a behavioral response test in reserpinized rats upon subcutaneous administration. The format is functional. In short, it runs like this: as §2
In experiment [14] the test system is Rattus norvegicus. The experiment is described as follows: in vivo antagonist activity was measured as flat body posture (FBP) in a behavioral response test in reserpinized rats at 1 mg/kg(sc) dose. The format is functional. In short, it runs like this: as §2
The subject of experiment [15] is Rattus norvegicus. Kind of experiment: in vivo antagonist activity was measured as flat body posture (FBP) in a behavioral response test in reserpinized rats at 3 mg/kg(sc) dose. The format is functional. In short, it runs like this: as §2
Experiment [16] relates to Rattus norvegicus. The experiment is described as follows: in vivo antagonist activity was measured as flat body posture (FBP) in a behavioral response test in reserpinized rats upon subcutaneous administration. Format: functional. Put shortly: as §2
Experiment [17] relates to Rattus norvegicus. Kind of experiment: in vivo antagonist activity was measured as forepaw treading(FT) in a behavioral response test in reserpinized rats at 1 mg/kg(sc) dose. The format is functional. Put shortly:
as §2

Chain of D(2) dopamine receptor (P61169 whole entry): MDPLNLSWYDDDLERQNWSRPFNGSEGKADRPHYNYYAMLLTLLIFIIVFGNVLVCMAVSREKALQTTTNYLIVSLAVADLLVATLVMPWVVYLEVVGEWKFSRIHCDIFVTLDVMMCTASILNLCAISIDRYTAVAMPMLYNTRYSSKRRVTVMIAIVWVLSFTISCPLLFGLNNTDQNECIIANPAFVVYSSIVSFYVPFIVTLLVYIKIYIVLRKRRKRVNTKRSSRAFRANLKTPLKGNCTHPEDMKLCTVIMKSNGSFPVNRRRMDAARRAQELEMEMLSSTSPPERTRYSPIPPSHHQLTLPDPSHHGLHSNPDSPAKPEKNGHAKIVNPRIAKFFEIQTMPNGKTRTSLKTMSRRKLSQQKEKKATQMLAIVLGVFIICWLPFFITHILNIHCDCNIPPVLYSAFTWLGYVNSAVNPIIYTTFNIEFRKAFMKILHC

In experiment [1], `COc1ccc(CCCCNCCOc2cc(F)cc3c2OCCC3=O)cc1` yielded an FSC recovery of 59%. Also, the inhibition constant Ki (usually the dissociation constant of the complex between target and ligand, obtained from inhibition or displacement) in [2] is 3.07 nM; in experiment [3], 203 nM; at D(2) dopamine receptor it was 62.3 nM. Besides, the Behavior score with Rattus norvegicus [4] is on record as 10.2; in the experiment on Rattus norvegicus [5], 6; in the experiment on Rattus norvegicus [6] it was 2.3; in the experiment with Rattus norvegicus [7] it was 11.3; in the experiment with Rattus norvegicus [8], 3.8; in the experiment on Rattus norvegicus [9], 1.3. Also, the Selectivity in experiment [10] was 66. In [11], the Ratio was 20.
The molecule `O=C1CCOc2c(OCCNCCCCc3ccc4c(c3)OCO4)cc(F)cc21` showed an FSC recovery in experiment [1] of 55%. For the same molecule, the Ki in experiment [2] is 2.67 nM; in [3] it was 209 nM; at D(2) dopamine receptor it was 42.1 nM. The Behavior score was found to be 7.8 in the experiment with Rattus norvegicus [4]; 5.3 with Rattus norvegicus [5]; 3 with Rattus norvegicus [6]; 9.7 in the experiment on Rattus norvegicus [7]; 3 in the experiment with Rattus norvegicus [8]; 1.5 in the experiment with Rattus norvegicus [9]. In experiment [10], this molecule yielded a Selectivity of 78. Further, in experiment [11], the Ratio worked out at 16.
`CCCN(CCC)[C@H]1CCc2c(F)ccc(O)c2C1`: the Behavior score with Rattus norvegicus [12] is recorded as 0.5; with Rattus norvegicus [13], 9.9; with Rattus norvegicus [14] it was 3.5; with Rattus norvegicus [15], 1.8; in the experiment on Rattus norvegicus [16] it was 12.6; in the experiment on Rattus norvegicus [17] it was 1.3. This molecule returned a Selectivity in [10] of 130.
